In ChEMBL document CHEMBL1159115, “Piperidine-derived gamma-secretase modulators” (Bioorg Med Chem Lett, 2010):

How the values were obtained:
[1] = Clearance in rat blood at 1 mg/kg, iv and 3 mg/kg, po; format: ADME, organism-based
Procedure, shortened: (§1)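 Rat PK: iv 1 mg/kg paired with oral 3 mg/kg or 2 mg/kg; values are the mean from three animals. Oral bioavailability was measured with the sodium salt in 1% methylcellulose vehicle.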

[2] = target: Gamma-secretase; experiment: (§2) Inhibition of gamma-secretase in human SHSY5Y cells expressing human recombinant APP assessed as increase in Abeta38 level after 24 hrs by DELFIA; format: cell-based; details: sh-sy5y
[3] = target: T1, Gamma-secretase (Homo sapiens) (UniProt Q96BI3+Q9NZ42+Q8WW43+P49768+Q92542+P49810); experiment: as §2; format: cell-based; details: SH-SY5Y
[4] = Inhibition of gamma-secretase expressed in african green monkey CV1 cells coexpressing Gal4 DNA-binding/transactivation domain assessed as inhibition of notch processing by luciferase reporter assay; format: cell-based; details: CV-1
[5] = Volume of distribution at steady state in mouse at 3 mg/kg, iv and 10 mg/kg, po; format: ADME, organism-based; details: in vivo, read-out: Vdss
Procedure, shortened: (§3)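 Mouse PK: single iv dose of 3 mg/kg and oral dose of 10 mg/kg; data are the mean from three animals.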

[6] = Drug level in mouse brain at 5 mg/kg, po after 2 hrs; format: ADME, organism-based; design: dose 5 mg/kg, route oral; details: read-out: Drug uptake
Procedure, shortened: (§4)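 Mice dosed orally at 5 mg/kg in 1% (w/v) aqueous methylcellulose. Blood and brain sampled 2 h post-dose; brain:blood ratio derived from these levels; mean of three mice.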

[7] = Half life in dog at 1 mg/kg, iv and 1 mg/kg, po; format: ADME, organism-based, Canis lupus familiaris; details: in vivo
Procedure, shortened: (§5)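 Dog PK: iv and oral doses each 1 mg/kg; data from a single animal. Oral bioavailability was measured with the sodium salt in 1% methylcellulose vehicle.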

[8] = Drug level in mouse blood at 5 mg/kg, po after 2 hrs; format: ADME, organism-based; design: dose 5 mg/kg, route oral; details: read-out: Drug uptake; procedure, shortened: as §4
[9] = Half life in mouse at 3 mg/kg, iv and 10 mg/kg, po; format: ADME, organism-based; details: in vivo; procedure, shortened: as §3
[10] = test system: SH-SY5Y; experiment: Cytotoxicity against human SH-SY5Y cells after 24 hrs by WST1 assay; format: cell-based
[11] = target: Gamma-secretase; experiment: Inhibition of gamma-secretase in human SHSY5Y cells expressing human recombinant APP assessed as effect on Abeta40 level after 24 hrs by DELFIA; format: cell-based; details: sh-sy5y
[12] = target: Gamma-secretase; experiment: Inhibition of gamma-secretase in human SHSY5Y cells expressing human recombinant APP assessed as amyloid beta42 formation by ELISA; format: cell-based; details: sh-sy5y; in the assay text read “amyloid beta40 formation” for “amyloid beta42 formation”
Procedure, shortened: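 SH-SY5Y cells overexpressing human APP Swedish variant were incubated with compound for 48 h. Secreted Aβ42 and Aβ40 were measured by immunoassay (MSD electrochemiluminescence or AlphaLISA).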

[13] = test system: CV-1; experiment: Inhibition of gamma-secretase expressed in african green monkey CV1 cells coexpressing Gal4 DNA-binding/transactivation domain assessed as inhibition of notch processing by luciferase reporter assay at 20 uM; format: cell-based
[14] = Clearance in dog blood at 1 mg/kg, iv and 1 mg/kg, po; format: ADME, organism-based, Canis lupus familiaris; procedure, shortened: as §5
[15] = Clearance in mouse blood at 3 mg/kg, iv and 10 mg/kg, po; format: ADME, organism-based; procedure, shortened: as §3
[16] = Oral bioavailability in dog at 1 mg/kg; format: ADME, organism-based, Canis lupus familiaris; details: in vivo; procedure, shortened: as §5
[17] = Volume of distribution at steady state in rat at 1 mg/kg, iv and 3 mg/kg, po; format: ADME, organism-based; details: in vivo, read-out: Vdss; procedure, shortened: as §1
[18] = Oral bioavailability in mouse at 10 mg/kg; format: ADME, organism-based; details: in vivo; procedure, shortened: as §3
[19] = target: Gamma-secretase; experiment: Inhibition of gamma-secretase in human SHSY5Y cells expressing human recombinant APP assessed as amyloid beta40 formation by ELISA; format: cell-based; details: sh-sy5y; in the assay text read “amyloid beta42 formation” for “amyloid beta40 formation”
Procedure, shortened: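 SH-SY5Y cells overexpressing human APP Swedish variant exposed to compound for 48 h; Aβ40 (and Aβ42) in the cell medium quantified by ELISA, either Meso Scale Discovery or AlphaLISA format. Compounds also cross-screened for inhibition of Notch processing.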

[20] = Oral bioavailability in rat at 3 mg/kg; format: ADME, organism-based; details: in vivo; procedure, shortened: as §1
[21] = target: Gamma-secretase; experiment: Inhibition of gamma-secretase in human SHSY5Y cells expressing human recombinant APP assessed as decrease in total Abeta level after 24 hrs by DELFIA; format: cell-based; details: sh-sy5y
[22] = Volume of distribution at steady state in dog at 1 mg/kg, iv and 1 mg/kg, po; format: ADME, organism-based, Canis lupus familiaris; details: in vivo, read-out: Vdss; procedure, shortened: as §5
[23] = Half life in rat at 1 mg/kg, iv and 3 mg/kg, po; format: ADME, organism-based; details: in vivo; procedure, shortened: as §1
[24] = target: Gamma-secretase; experiment: (§6) Inhibition of gamma-secretase in human SHSY5Y cells expressing human recombinant APP assessed as decrease in Abeta42 level after 24 hrs by DELFIA; format: cell-based; details: sh-sy5y
[25] = target: T1, Gamma-secretase (Homo sapiens); experiment: as §6; format: cell-based; details: SH-SY5Y

clearance [1]: 4 mL/min/kg
pEC50 [2]: 6.3
Activity [3]: Dose-dependent effect
IC50 [4]: > 20 µM
Vd [5]: 1.4 L/kg
concentration at 2 h [6]: 4.2 µM
half-life [7]: 312 min
concentration at 2 h [8]: 5.6 µM
half-life [9]: 258 min
pIC50 [11]: 4.4
pIC50 [12]: 5.2
clearance [14]: 3 mL/min/kg
clearance [15]: 4 mL/min/kg
bioavailability [16]: 72%
Vd [17]: 2.3 L/kg
bioavailability [18]: > 100%
pIC50 [19]: 6.5
bioavailability [20]: > 100%
pIC50 [21]: 4
Vd [22]: 1.1 L/kg
half-life [23]: 396 min
pIC50 [24]: 6
Activity [25]: Dose-dependent effect
Compound: CC(C)CC[C@H](c1ccc(C(F)(F)F)nc1)N1CC[C@@H](CC(=O)[O-])C[C@H]1c1ccc(C(F)(F)F)cc1.[Na+]
IC50 [10]: 100 µM
inhibition [13]: 24%
